Measured values reported in ChEMBL document CHEMBL3352401, “Synthesis and antiviral activity of new phenylimidazopyridines and N-benzylidenequinolinamines derived by molecular simplification of phenylimidazo[4,5-g]quinolines” (Eur J Med Chem, 2014).

Columns and labels:
[1] = Cytotoxicity against mock-infected human MT4 cells assessed as reduction in proliferation after 96 hrs by MTT method; format: cell-based
In short: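 Exponentially growing MT-4 cells seeded at 1 × 10⁵ cells/mL in RPMI-1640 with 10% FBS, penicillin and streptomycin. Held 96 h at 37 °C, 5% CO₂ with or without serial compound dilutions; viability by MTT. Compounds dissolved in DMSO at 100 mM stock, then diluted in medium. CC50 by linear regression.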

[2] = Antiviral activity against Simian virus 12 3651 (ATCC VR- 214) infected in BHK21 cells assessed as protection from virus-induced cytopathogenicity after 3 to 4 days by MTT method; format: functional, cell-based; details: BHK-21
In short: (§1)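 Confluent monolayers grown overnight (BHK-21 at 5×10⁴ cells/well for YFV and Reo-1; MDBK at 3×10⁴ cells/well for BVDV). Infection at m.o.i. 0.01 for 2 h in maintenance MEM-Earle with 0.5% inactivated FBS, then serial compound dilutions added. Viability read by MTT after 3–4 days at 37 °C. EC50 taken from linear regression against untreated controls.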

[3] = Antiviral activity against Vaccinia virus Lister ATCC VR-1549 infected in Vero 76 cells after 3 days by plaque reduction assays; format: functional, cell-based; details: ATCC VR-1549, Vero 76, 72 h
[4] = Cytotoxicity against mock-infected hamster BHK21 cells assessed as reduction in proliferation after 72 hrs by MTT method; format: cell-based, Mesocricetus auratus, BHK-21
In short: (§2)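 MDBK and BHK cells seeded at 6 × 10⁵ and 1 × 10⁶ cells/mL respectively. Medium was MEM-Earle with L-glutamine, 1 mM pyruvate and kanamycin, plus 10% horse serum (MDBK) or 10% FBS (BHK). Cells exposed to serial compound dilutions at 37 °C, 5% CO₂; MTT viability read at 72 h. CC50 by linear regression versus untreated controls.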

[5] = test system: Vesicular stomatitis Indiana virus; assay: Antiviral activity against Vesicular stomatitis Indiana virus ATCC VR 158 infected in Vero 76 cells after 2 days by plaque reduction assays; format: functional, organism-based; details: ATCC VR 158, Vero 76, 48 h
[6] = test system: Coxsackievirus B5; assay: Antiviral activity against Coxsackievirus B5 Faulkner (ATCC VR-185) infected in Vero 76 cells after 3 days by plaque reduction assays; format: functional, organism-based; details: Enterovirus B, Vero 76, 72 h
[7] = Cytotoxicity against mock-infected bovine MDBK cells assessed as reduction in proliferation after 72 hrs by MTT method; format: cell-based, Bos taurus; details: cattle; in short: as §2
[8] = test system: Human poliovirus 1 strain Sabin; assay: Antiviral activity against Poliovirus 1 strain Sabin ATCC VR-1562 infected in Vero 76 cells after 2 days by plaque reduction assays; format: functional, organism-based; details: Enterovirus C, ATCC VR-1562, Vero 76, 48 h
[9] = test system: Human alphaherpesvirus 1; assay: Antiviral activity against Human herpesvirus 1 strain KOS ATCC VR- 1493 infected in Vero 76 cells after 3 days by plaque reduction assays; format: functional, organism-based; details: Human alphaherpesvirus 1, KOS ATCC VR1493, Vero 76, 72 h
[10] = test system: Yellow fever virus; assay: Antiviral activity against Yellow fever virus 17D Stamaril Pasteur J07B01 infected in BHK21 cells assessed as protection from virus-induced cytopathogenicity after 3 to 4 days by MTT method; format: functional, cell-based; details: Stamaril Pasteur J07B01, BHK-21; in short: as §1
[11] = Cytotoxicity against mock-infected African green monkey Vero 76 cells assessed as reduction in proliferation after 48 to 96 hrs by MTT method; format: cell-based; details: chlorocebus sabaeus, Vero 76 cells (mock-infected)
In short: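 Vero-76 cells seeded at 4 × 10⁵ cells/mL in D-MEM with L-glutamine, kanamycin and 10% FBS. Incubated at 37 °C, 5% CO₂, with or without serial dilutions of compound; viability read by MTT after 48–96 h. Run in parallel with antiviral assays. CC50 obtained by linear regression of % of untreated control.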

[12] = Antiviral activity against Human respiratory syncytial virus A2 ATCC VR-1540 infected in Vero 76 cells after 5 days by plaque reduction assays; format: functional, cell-based; details: ATCC VR-1540, Vero 76, 120 h
[13] = Antiviral activity against Bovine viral diarrhea virus 1-NADL ATCC VR-534 infected in MDBK cells assessed as protection from virus-induced cytopathogenicity after 3 to 4 days by MTT method; format: functional, cell-based; details: Bovine viral diarrhea virus isolates and strains, ATCC VR-534, MDBK; in short: as §1
[14] = test system: Human immunodeficiency virus 1; assay: Antiviral activity against HIV-13B infected in MT4 cells assessed as protection from virus-induced cytopathogenicity after 4 days by MTT method; format: functional, organism-based; details: Human immunodeficiency virus 1, 3B, MT4, 96 h
In short: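 HIV-1 IIIB, taken from persistently infected H9/IIIB supernatant. MT-4 cells (1×10⁴/well) in RPMI with serial compound dilutions, infected with 100 CCID50 (m.o.i. 0.01). Viability by MTT after 4 days at 37 °C. EC50 = 50% protection from cytopathogenicity, by linear regression against untreated controls. Compounds kept as 100 mM DMSO stocks, diluted in medium.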

O=[N+]([O-])c1ccc(-c2nc3cc4cccnc4c(Cl)c3[nH]2)cc1
> 44 µM: EC50 [9]
> 100 µM: CC50 at 96 h [1] | EC50 [2] | EC50 [3] | CC50 at 72 h [4] | EC50 [5] | EC50 [6] | CC50 at 72 h [7] | EC50 [8] | EC50 [10] | CC50 [11] | EC50 [12] | EC50 [14]
1.2 µM: EC50 [13]

C#C[C@@]1(O)[C@H](O)[C@@H](CO)O[C@H]1n1ccc(N)nc1=O [2'-ETHYNYL-D-CYTIDINE]
23 µM: EC50 [8]
> 100 µM: CC50 [11]

Nc1c(/N=C/c2ccc([N+](=O)[O-])cc2)cc2cccnc2c1Cl
> 100 µM: EC50 [2] | CC50 at 72 h [4] | EC50 [5] | EC50 [6] | CC50 at 72 h [7] | EC50 [8] | EC50 [9] | EC50 [10] | CC50 [11] | EC50 [14]
1.7 µM: EC50 [13]
14 µM: EC50 [12]
53 µM: CC50 at 96 h [1]
88 µM: EC50 [3]

N#Cc1ccc(/C=N/c2cc3c(=O)cc[nH]c3c(Cl)c2N)cc1
> 100 µM: CC50 at 96 h [1] | EC50 [2] | EC50 [3] | CC50 at 72 h [4] | EC50 [5] | EC50 [6] | CC50 at 72 h [7] | EC50 [8] | EC50 [9] | CC50 [11] | EC50 [12] | EC50 [14]
28 µM: EC50 [13]
> 87 µM: EC50 [10]

N#Cc1ccc(/C=N/c2cc3cccnc3c(Cl)c2N)cc1
46 µM: CC50 at 96 h [1] | EC50 [6]
26 µM: EC50 [12]
> 100 µM: EC50 [2] | EC50 [3] | CC50 at 72 h [4] | EC50 [5] | CC50 at 72 h [7] | EC50 [8] | EC50 [9] | EC50 [10] | CC50 [11] | EC50 [14]
2 µM: EC50 [13]

N#Cc1ccc(-c2nc3cccnc3[nH]2)cc1
> 100 µM: CC50 at 96 h [1] | EC50 [2] | EC50 [3] | CC50 at 72 h [4] | EC50 [5] | EC50 [6] | CC50 at 72 h [7] | EC50 [8] | EC50 [9] | EC50 [10] | CC50 [11] | EC50 [12] | EC50 [13] | EC50 [14]

CC(=O)c1ccc(-c2nc3ccncc3[nH]2)cc1
7 µM: EC50 [13]
> 100 µM: CC50 at 96 h [1] | EC50 [2] | EC50 [3] | CC50 at 72 h [4] | EC50 [5] | EC50 [6] | CC50 at 72 h [7] | EC50 [8] | EC50 [9] | EC50 [10] | CC50 [11] | EC50 [12] | EC50 [14]

CC(=O)c1ccc(-c2nc3cc(Br)cnc3[nH]2)cc1
> 100 µM: EC50 [2] | CC50 at 72 h [4] | CC50 at 72 h [7] | EC50 [10] | EC50 [13]
28 µM: CC50 at 96 h [1] | EC50 [14]
> 50 µM: EC50 [3] | EC50 [5] | EC50 [6] | EC50 [8] | EC50 [9] | EC50 [12]
50 µM: CC50 [11]

Nc1c(/N=C/c2ccc(C(F)(F)F)c([N+](=O)[O-])c2)cc2cccnc2c1Cl
> 100 µM: EC50 [2] | CC50 at 72 h [4] | CC50 at 72 h [7] | EC50 [9] | EC50 [14]
11 µM: EC50 [13]
> 75 µM: EC50 [10]
16 µM: EC50 [6]
> 90 µM: EC50 [3] | EC50 [5] | EC50 [12]
20 µM: CC50 at 96 h [1]
90 µM: CC50 [11]
22 µM: EC50 [8]

c1cnc2[nH]c(-c3ccoc3)nc2c1
> 100 µM: CC50 at 96 h [1] | EC50 [2] | EC50 [3] | CC50 at 72 h [4] | EC50 [5] | EC50 [6] | CC50 at 72 h [7] | EC50 [8] | EC50 [9] | EC50 [10] | CC50 [11] | EC50 [12] | EC50 [13] | EC50 [14]

CC(=O)c1ccc(-c2nc3cccnc3[nH]2)cc1
65 µM: EC50 [13]
> 100 µM: CC50 at 96 h [1] | EC50 [2] | EC50 [3] | CC50 at 72 h [4] | EC50 [5] | EC50 [6] | CC50 at 72 h [7] | EC50 [8] | EC50 [9] | EC50 [10] | CC50 [11] | EC50 [12] | EC50 [14]

Nc1ccn(C[C@@H](CO)OCP(=O)(O)O)c(=O)n1 [CIDOFOVIR]
> 100 µM: CC50 [11]
19 µM: EC50 [3]

C[C@@]1(O)[C@H](O)[C@@H](CO)O[C@H]1n1ccc(N)nc1=O
16 µM: EC50 [2]
> 100 µM: EC50 [10]

C[C@@]1(O)[C@H](O)[C@@H](CO)O[C@H]1n1cnc2c(=O)[nH]c(N)nc21 [2'-B-METHYL-GUANOSINE]
> 100 µM: CC50 at 72 h [4] | CC50 at 72 h [7]
1.1 µM: EC50 [13]

Nc1nc2c(ncn2COCCO)c(=O)[nH]1 [ACYCLOVIR]
> 100 µM: CC50 [11]

O=c1cnn([C@@H]2O[C@H](CO)[C@@H](O)[C@H]2O)c(=O)[nH]1 [6-AZAURIDINE]
≥ 12.5 µM: CC50 [11]
1.2 µM: EC50 [12]
